# The list is not random: actives were taken first. Their share in the collection is about 2.2%.
# PglD inh: C. jejuni PglD acetyltransferase inhibitors, primary screen, biochemical, DTNB colorimetric, single point; 0.098% of 360,000 active; inhibition, % at 12.5 µM; purified PglD enzyme, DTNB colorimetric CoA detection; in the data active means inhibition above about 16%, passing the limit was not always enough
# CR mimetic SO: reduction of superoxide in aged yeast, primary screen, HTS | S. cerevisiae aged cells, superoxide DHE fluorescence; hits give low values | AID 2690, 2010 | 0.18% of 330,000 active | superoxide response (% of plate mean), % at 10 µM;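 active means superoxide response under a set limit, about three screen SD below normal, cut at about 65% in these data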;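 further: yeast aged for seven days with compound at 30 °C before DHE staining; 100% = average MFI of all compound-treated wells on the plate with controls excluded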
# Ecoli rRNA inh: reduced GFP signal of wild-type E. coli, primary screen, bacterial rRNA inhibitor project, GFP/RFP fluorescence, OD600, single point; E. coli WT GFP vs humanized-ribosome RFP mutants, 24 h; hits give low values; DMSO median 0, no signal -100; 1.6% of 350,000 active; GFP signal change (wild-type ribosome), % (no concentration beside the values);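 active means significant combined selectivity score with lowered wild-type GFP, culture density cut under 30%, mutant RFP and density less affected; inactive means any of these conditions unmet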
# Cneo AK release: Cryptococcus neoformans cell lysis inducers, primary screen, AK release luminescence, single concentration | C. neoformans lysis, adenylate kinase release luminescence, 4 h; normalised: neutral wells 0, clomiphene wells 100 | AID 651654, 2012 | 0.2% of 360,000 active | lysis activity, % at 15 µM;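 active means mean lysis activity across replicates of at least 80%, whatever share of replicates individually reach that level; inactive means mean lysis activity below 80%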
#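 Material: C. neoformans cells | Amount: Yeast cell density of 5 × 10^6 cells/mL | Medium: Fresh YPD growth medium | Dosing: Single dose | Times: Static 4 h at 37 °C with compound, 1 h detection | Detection: AK luminescence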
# Mot1-301 SUMO: yeast Mot1-301 growth rescue at high temperature, primary screen, SUMOylation pathway inhibitor project, S. cerevisiae, ATP luminescence, 38.5C. growth rescue, % at 18.8 µM. 1% of 320,000 active. S. cerevisiae Mot1-301 growth rescue; percent above DMSO median, 100 means doubled;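 active means every valid replicate shows activation above 250% relative to neutral control wells; inactive means the rest, any valid replicate at or below 250%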;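 further: OY570 slx delta 5 strain wells were the positive control but not used for scaling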
# * hit, by the source's call; x = no result shown; ! = not confirmed by another sample.
SMILES,PglD inh,CR mimetic SO,Ecoli rRNA inh,Cneo AK release,Mot1-301 SUMO
O=C(N/N=C/c1cccc(O)c1)c1ccc2c(c1)OCCO2,0,100,-21*,-6,12
CCn1c(=O)c(-c2ccccc2)c(O)c2ccccc21,7,95,x,2,3
Cc1ccc(C2(c3ccccc3)NC(=O)N(CC(=O)NC3(C#N)CCCC3)C2=O)cc1C (stereo not given),x,82,-28*,1,3
O=C(C[C@@H]1C=C[C@H](NC(=O)Nc2ccc(F)cc2)[C@@H](CO)O1)NCc1ccccn1,0,x,3,1,x
Cc1cc(Cl)n2ncc(-c3ccccc3)c2n1,-10,107,-33*,-11,79
CNC(=O)[C@@]1(C)C=C[C@@H](Cc2ccccc2)N1C(=O)OC,-3,102,x,1,271*
C[C@H](O)C#Cc1cnc2c(c1)C(=O)N([C@H](C)CO)C[C@H](C)[C@H](CN(C)Cc1cccc(F)c1)O2,-3,x,3,5,x
CCNS(=O)(=O)c1ccc(OC)c(C(=O)NC2CCCCC2)c1,-1,97,x,0,323*
CC(C)C(=O)Nc1cc(S(=O)(=O)Nc2cccc(Cl)c2)ccc1Cl,2,107,-22*,1,-6
O=C(NC(=O)c1ccccc1Cl)C(=O)Nc1ccc(Cl)cc1,1,95,20,-1,3
Cc1cc(C)c(O)c(-c2cc(C(=O)NCCc3ccc(S(N)(=O)=O)cc3)[nH]n2)c1,3,100,-33*,-1,-6
CC(=O)C1=C(C)OC(N)=C(C#N)C1c1cccc2ccccc12 (stereo not given),x,94,-9,x,-9
CN(C)C(=O)N1CCC(C(=O)N2CCCC(C(=O)c3ccc(C(C)(C)C)cc3)C2)CC1 (stereo not given),x,63*,-17,x,4
CC(C)n1c(C(=O)OCC(=O)NCc2ccc3c(c2)OCO3)cc2sccc21,10,100,-25*,0,100
C(=N\Nc1nc2ccccc2[nH]1)/c1cccc2nccnc12,2,104,-31*,-3,7
CCN1C(=O)C(CC(=O)Nc2ccc(OC)cc2)N(CCCN2CCN(c3ccc(OC)cc3)CC2)C1=S (stereo not given),-3,117,-20*,1,13
N#C/C(=C\c1ccc(O)c(O)c1)C(=O)NCCc1ccccc1,-5,110,-47,-2,274*
Cc1cc(C(=O)Nc2cccc3c2O[C@@H](CN(C)S(=O)(=O)c2ccc(F)cc2)[C@H](C)CN([C@@H](C)CO)C3=O)n(C)n1,-2,x,1,5,x
O=C(CCCc1nc2ccccc2s1)N1CCN(c2ccccc2F)CC1,x,90,-24,x,6
CO[C@H]1CN(C)C(=O)c2ccc(NC(C)=O)cc2OC[C@H](C)N(C(=O)c2ccncc2)C[C@@H]1C,6,x,2,82*,x
Cc1cc(C2(c3ccc(O)c(C)c3)C(=O)N(C)c3ccc(Br)cc32)ccc1O,2,110,-40*,1,15
O=C(Nc1cccc(Cl)c1)c1ccc(S(=O)(=O)NCC2CCCO2)cc1 (stereo not given),0,105,-21*,0,-10
C[C@@H]1CCCCO[C@@H](CN(C)C(=O)c2ccncc2)[C@H](C)CN([C@H](C)CO)C(=O)c2cc(NC(=O)Cc3ccccc3)ccc2O1,-2,x,2,0,x
COc1ccc2c3c(n(C)c2c1)[C@@H](CO)N(C(=O)C1CCOCC1)CC31CCN(C(=O)C2CC2)CC1,x,x,-2,x,x
CCN(c1ccc(OCC(=O)OCC(=O)c2c(N)n(C)c(=O)n(C)c2=O)cc1)S(=O)(=O)c1ccccc1,0,120,-15*,1,48
SMILES,PglD inh,CR mimetic SO,Ecoli rRNA inh,Cneo AK release,Mot1-301 SUMO
CC(C)NC(=O)N(C)C[C@@H]1OCCCC[C@H](C)Oc2ccc(NC(=O)Cc3ccccc3)cc2C(=O)N([C@H](C)CO)C[C@@H]1C,-2,x,0,-1,x
CC(C)NC(=O)Nc1ccc2c(c1)CC(=O)N([C@@H](C)CO)C[C@@H](C)[C@@H](CN(C)Cc1ccc(Oc3ccccc3)cc1)O2,6,x,-3,109*,x
O=C(N/N=C/c1cnc(N2CCCCC2)s1)c1ccc(C(F)(F)F)cc1,x,100,16,x,4
CCCCOc1nc(N2CCOCC2)nc(C)c1[N+](=O)[O-],x,106,-6,x,2
CCN(CC)CCOC(=O)C(Cc1ccco1)Cc1cccc2ccccc12 (stereo not given),-2,98,-34*,1,42
O=C(NC1CC1)c1cc(-c2ccc(Br)cc2)nc2ccccc12,-3,86,0,0,16
C/C=C/c1ccc([C@H]2[C@@H](CO)N(C(=O)CC)[C@@H]2CNC(=O)C2CC2)cc1,2,x,0,91*,x
COc1ccc(Cl)cc1NC(=O)CNCc1cccs1,-4,85,-32*,3,4
C[C@@H]1CN([C@H](C)CO)C(=O)c2cccc(NC(=O)Nc3ccc(F)cc3)c2O[C@@H]1CN(C)S(C)(=O)=O,4,x,0,3,x
CC(CN1CCOCC1)OC(=O)c1ccc(Br)cc1 (stereo not given),-2,95,x,6,-5
C[C@@H]1CN([C@@H](C)CO)C(=O)c2cc(NC(=O)NC3CCCCC3)ccc2O[C@@H](C)CCCCO[C@@H]1CN(C)C(=O)Cc1ccccc1,2,x,-1,-17,x
CCC(C)N(C(=O)COc1ccccc1C(=O)NCc1ccccc1)C1CCS(=O)(=O)C1 (stereo not given),6,105,3,-4,-12
CC1(C)Cc2ccccc2-c2nnc(SCc3ccccc3)n21,-4,105,-36,1,-11
Cc1cc(Cl)ccc1NC(=S)NC(C)(C)C,x,85,-35*,x,3
COc1ccc2c3c(n(C)c2c1)[C@H](CO)N(C(=O)NC(C)C)CC31CCN(CC2CCCCC2)CC1,x,x,4,x,x
CCNC(=O)c1cc2c(c(-c3cccc(-c4cccc(F)c4)c3)n1)[C@H](CCO)N([S@@](=O)C(C)(C)C)C2,5,x,-5,4,x
Cc1cc(Br)ccc1OCC(=O)NNC(=O)c1ccc(NC(=O)C2CC2)cc1,-4,97,14,0,-7
O=C(NC(=S)Nc1ccccc1N1CCOCC1)c1ccccc1F,5,101,-34*,3,25
CCC(CO)n1c(=S)[nH]c2cc(OC)c(OC)cc2c1=O (stereo not given),5,77,-22*,14,-4
O=C(O)CC/C(=N\Nc1ccc(Cl)cc1)c1cccs1,-2,100,-28*,-1,85
O=C(N[C@H]1CC[C@H](CCNS(=O)(=O)c2ccc(Cl)cc2)O[C@@H]1CO)c1cccc(F)c1,3,x,-25*!,1,x
CCC(=O)N1CCC2(CC1)CN(Cc1ccc3c(c1)OCO3)[C@@H](CO)c1c2c2ccc(OC)cc2n1C,x,x,-4,x,x

# Screens as filed in PubChem BioAssay.
